Experimental data reported in ChEMBL document CHEMBL4814031, “In pursuit of a selective hepatocellular carcinoma therapeutic agent: Novel thalidomide derivatives with antiproliferative, antimigratory and STAT3 inhibitory properties” (Eur J Med Chem, 2021).
The source made the active and inactive calls. The rule behind the calls is not given here.

Assays:
[1] = target: Transcription factor p65 (Mus musculus) (UniProt Q04207); test: Inhibition of NFkB p65 nuclear translocation in mouse BMOL-T cells assessed as change in nuclear p65 level at 10 uM incubated for 6 hrs by immunofluorescent assay relative to control; assay type: subcellular; set-up: scale not given: the % may be the effect or the level left; settings: Nucleus
How it was run: (§1)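 BMOL cells in supplemented Williams' E medium were treated 6 h with compound or 0.1% DMSO vehicle. Fixed in 4% PFA, permeabilised with 0.1% Triton X-100, blocked, then incubated 18 h with anti-phospho-p65, -Akt or -STAT3, then secondary antibody 1 h and Hoechst. High-content imaging of per-cell intensity and nuclear:whole-cell ratio. Mean of two experiments, SD.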

[2] = target: T1, Signal transducer and activator of transcription 3 (Mus musculus, UniProt P42227); test: Inhibition of STAT3 phosphorylation in mouse BMOL-NT cells assessed as change in phosphorylated STAT3 level at 10 uM incubated for 6 hrs by immunofluorescence assay relative to control; assay type: cell-based; set-up: scale not given: the % may be the effect or the level left; how it was run: as §1
[3] = Antimigratory activity against mouse BMOL-T cells assessed as inhibition of cell migration at 10 uM incubated for 16 hrs by scratch wound healing assay relative to control; assay type: functional
How it was run: (§2)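 Wound healing in BMOL-T cells plated at 20,000/well in supplemented Williams' E medium and grown 24 h. Wounds made with a Woundmaker, then medium replaced with fresh medium holding compound or 0.1% DMSO vehicle. Live-cell imaging every 2 h over 24 h, read as average wound width (µm). n = 3, SEM.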

[4] = Antiproliferative activity against mouse BMOL-NT cells assessed as cell growth inhibition at 14 to 26 uM measured every 4 hrs for 3 days by IncuCyte zoom live cell analysis; assay type: cell-based; settings: 72 h, dose 14-26 µM, time 3 day
[5] = Inhibition of Akt phosphorylation in mouse BMOL-NT cells assessed as change in phosphorylated Akt level at 10 uM incubated for 6 hrs by immunofluorescent assay relative to control; assay type: cell-based; set-up: scale not given: the % may be the effect or the level left; how it was run: as §1
BMOL-T [6] = test: Inhibition of Akt phosphorylation in mouse BMOL-T cells assessed as change in phosphorylated Akt level at 10 uM incubated for 6 hrs by immunofluorescent assay relative to control; assay type: cell-based; set-up: scale not given: the % may be the effect or the level left; how it was run: as §1
[7] = (§3) Antiproliferative activity against mouse BMOL-T cells assessed as minimum concentration required for cell growth inhibition measured every 4 hrs for 3 days by IncuCyte zoom live cell analysis; assay type: functional; settings: time 3 day
How it was run: (§4)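 Dose series for BMOL-T proliferation: cells plated at 1000/well, compound added from 2× solutions (final 0.1% DMSO), imaged every 4 h for 3 days. Doubling time from the log-phase linear part of a log confluence vs time curve, expressed as % change over vehicle. n = 3, SEM.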

BMOL-T [8] = test: as §3; assay type: functional; settings: time 3.0 day; how it was run: as §4
[9] = target: Signal transducer and activator of transcription 3 (Mus musculus) (UniProt P42227); test: Inhibition of STAT3 phosphorylation in mouse BMOL-T cells assessed as change in nuclear phosphorylated STAT3 level at 10 uM incubated for 6 hrs by immunofluorescence assay relative to control; assay type: subcellular; set-up: scale not given: the % may be the effect or the level left; settings: Nucleus; how it was run: as §1
[10] = Antiproliferative activity against mouse BMOL-NT cells assessed as cell growth inhibition at >10 uM measured every 4 hrs for 3 days by IncuCyte zoom live cell analysis; assay type: cell-based; settings: 72 h, time 3 day
[11] = Selectivity for antiproliferative activity against mouse BMOL-T cells over mouse BMOL-NT cells at 26 uM measured every 4 hrs for 3 days by IncuCyte zoom live cell analysis; settings: time 3 day
BMOL-T [12] = test: Effect on STAT3 expression in mouse BMOL-T cells at 10 uM by AlphaLISA assay; assay type: functional, cell-based
How it was run: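 AlphaLISA in BMOL-T cells treated at 10 µM with 0.1% DMSO vehicle as control. Read as normalised fluorescence for total STAT3, or as the ratio of total STAT3 to p-STAT3. n ≥ 3, SEM. Significance by ANOVA with Dunnett's test.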

[13] = target: Signal transducer and activator of transcription 3 (Mus musculus) (UniProt P42227); test: Inhibition of STAT3 phosphorylation in mouse BMOL-T cells assessed as change in phosphorylated STAT3 level at 10 uM incubated for 6 hrs by immunofluorescence assay relative to control; assay type: cell-based; set-up: scale not given: the % may be the effect or the level left; how it was run: as §1
Transcription factor p65 [14] = target: T2, Transcription factor p65 (Mus musculus, UniProt Q04207); test: Inhibition of NFkB p65 nuclear translocation in mouse BMOL-NT cells assessed as change in nuclear p65 level at 10 uM incubated for 6 hrs by immunofluorescent assay relative to control; assay type: subcellular, Nucleus; set-up: scale not given: the % may be the effect or the level left; how it was run: as §1
Transcription factor p65 [15] = target: T2, Transcription factor p65; test: Inhibition of NFkB p65 phosphorylation in mouse BMOL-NT cells assessed as change in phosphorylated p65 level at 10 uM incubated for 6 hrs by immunofluorescent assay relative to control; assay type: cell-based; set-up: scale not given: the % may be the effect or the level left; how it was run: as §1
[16] = Antiproliferative activity against mouse BMOL-T cells assessed as cell growth inhibition at 10 uM measured every 4 hrs for 3 days by IncuCyte zoom live cell analysis relative to control; assay type: functional; settings: 72 h, time 3 day
[17] = target: Transcription factor p65 (Mus musculus) (UniProt Q04207); test: Inhibition of NFkB p65 phosphorylation in mouse BMOL-T cells assessed as change in phosphorylated p65 level at 10 uM incubated for 6 hrs by immunofluorescent assay relative to control; assay type: cell-based; set-up: scale not given: the % may be the effect or the level left; how it was run: as §1
[18] = Inhibition of Akt phosphorylation in mouse BMOL-NT cells assessed as change in nuclear phosphorylated Akt level at 10 uM incubated for 6 hrs by immunofluorescent assay relative to control; assay type: subcellular, Nucleus; set-up: scale not given: the % may be the effect or the level left; how it was run: as §1
BMOL-T [19] = test: Inhibition of Akt phosphorylation in mouse BMOL-T cells assessed as change in nuclear phosphorylated Akt level at 10 uM incubated for 6 hrs by immunofluorescent assay relative to control; assay type: subcellular; set-up: scale not given: the % may be the effect or the level left; settings: Nucleus; how it was run: as §1
[20] = Selectivity for antiproliferative activity against mouse BMOL-T cells over mouse BMOL-NT cells at 10 uM measured every 4 hrs for 3 days by IncuCyte zoom live cell analysis; settings: time 3 day
[21] = target: T1, Signal transducer and activator of transcription 3; test: Inhibition of STAT3 phosphorylation in mouse BMOL-NT cells assessed as change in nuclear phosphorylated STAT3 level at 10 uM incubated for 6 hrs by immunofluorescence assay relative to control; assay type: subcellular, Nucleus; set-up: scale not given: the % may be the effect or the level left; how it was run: as §1
BMOL-T [22] = test: Antimigratory activity against mouse BMOL-T cells assessed as inhibition of cell migration at 10 uM incubated for 24 hrs by scratch wound healing assay; assay type: functional, cell-based; how it was run: as §2

T1 sequence (P42227 whole entry): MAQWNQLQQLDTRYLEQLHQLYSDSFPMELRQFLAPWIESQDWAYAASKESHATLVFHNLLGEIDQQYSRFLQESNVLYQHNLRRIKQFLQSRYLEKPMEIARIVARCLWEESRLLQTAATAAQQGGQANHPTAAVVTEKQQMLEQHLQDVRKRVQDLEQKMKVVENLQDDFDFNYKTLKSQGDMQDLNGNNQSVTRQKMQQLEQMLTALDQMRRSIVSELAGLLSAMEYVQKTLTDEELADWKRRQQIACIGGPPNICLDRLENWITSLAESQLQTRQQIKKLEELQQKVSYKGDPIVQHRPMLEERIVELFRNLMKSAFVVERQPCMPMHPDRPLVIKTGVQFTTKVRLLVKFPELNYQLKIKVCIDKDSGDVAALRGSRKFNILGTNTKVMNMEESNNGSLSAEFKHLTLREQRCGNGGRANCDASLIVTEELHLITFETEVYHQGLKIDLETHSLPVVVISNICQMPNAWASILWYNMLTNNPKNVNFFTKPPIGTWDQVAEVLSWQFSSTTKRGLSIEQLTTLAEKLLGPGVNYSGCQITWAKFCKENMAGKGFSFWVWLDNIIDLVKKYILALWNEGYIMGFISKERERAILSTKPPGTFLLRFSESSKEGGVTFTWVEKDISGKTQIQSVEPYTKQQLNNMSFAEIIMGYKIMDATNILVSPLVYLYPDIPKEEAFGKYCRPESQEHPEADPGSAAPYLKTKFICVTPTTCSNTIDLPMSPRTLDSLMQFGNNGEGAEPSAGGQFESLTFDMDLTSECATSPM
Sequence of Signal transducer and activator of transcription 3 (Mus musculus) (P42227 whole entry): as above
T2 sequence (Q04207 whole entry): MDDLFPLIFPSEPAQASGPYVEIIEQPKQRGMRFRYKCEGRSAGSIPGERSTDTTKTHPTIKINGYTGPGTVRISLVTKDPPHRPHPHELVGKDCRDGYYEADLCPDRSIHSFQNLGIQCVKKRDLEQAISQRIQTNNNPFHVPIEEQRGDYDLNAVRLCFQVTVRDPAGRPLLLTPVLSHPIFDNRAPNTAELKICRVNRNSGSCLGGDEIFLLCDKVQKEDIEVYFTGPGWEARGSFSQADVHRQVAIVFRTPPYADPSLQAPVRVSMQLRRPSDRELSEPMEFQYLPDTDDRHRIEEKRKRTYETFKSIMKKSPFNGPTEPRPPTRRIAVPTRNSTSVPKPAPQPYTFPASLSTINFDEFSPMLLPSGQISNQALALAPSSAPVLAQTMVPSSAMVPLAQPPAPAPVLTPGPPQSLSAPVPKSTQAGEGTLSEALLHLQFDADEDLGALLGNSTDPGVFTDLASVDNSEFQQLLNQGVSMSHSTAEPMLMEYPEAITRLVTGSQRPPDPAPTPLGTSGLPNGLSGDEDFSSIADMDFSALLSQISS
Sequence of Transcription factor p65 (Mus musculus) (Q04207 whole entry): as above

Q: Which Activity [1] does the source give for CC(C)(C)c1ccc(Sc2cccc3c2C(=O)N(C2CCC(=O)NC2=O)C3=O)cc1 (configuration not stated) here?
A: Its Activity is -23%.

Q: And the Activity [2]?
A: Its Activity is -5%.

Q: And the inhibition at 10 µM [3]?
A: The inhibition at 10 µM was 80%.

Q: And the Activity [4]?
A: Its Activity is “Toxic”.

Q: What about the Activity [5] of the same compound?
A: Its Activity is 0%.

Q: What about the Activity (BMOL-T [6]) of the same compound?
A: The Activity was -3%.

Q: What about the MAC [7] of the same compound?
A: The MAC was less than 6 µM.

Q: What about the Activity (BMOL-T [8]) of the same compound?
A: The Activity was “Dose-Dependent Effect”.

Q: And the Activity [9]?
A: The Activity was -16%.

Q: And the Activity [10]?
A: Its Activity is “Toxic”.

Q: What about the Selectivity ratio [11] of the same compound?
A: Its Selectivity ratio is 9.

Q: And the Activity (BMOL-T [12])?
A: The Activity was “inactive”.

Q: And the Activity [13]?
A: The Activity was -22%.

Q: And the Activity (Transcription factor p65 [14])?
A: Its Activity is 11%.

Q: What about the Activity (Transcription factor p65 [15]) of the same compound?
A: Its Activity is 0%.

Q: What about the inhibition at 10 µM [16] of the same compound?
A: The inhibition at 10 µM was 36%.

Q: What about the Activity [17] of the same compound?
A: The Activity was -13%.

Q: What about the Activity [18] of the same compound?
A: The Activity was -25%.

Q: And the Activity (BMOL-T [19])?
A: Its Activity is -19%.

Q: What about the Selectivity ratio [20] of the same compound?
A: Its Selectivity ratio is 9.

Q: And the Activity [21]?
A: Its Activity is -8%.

Q: And the Activity (BMOL-T [22])?
A: The Activity was “Active”.
